# In ChEMBL document CHEMBL1177711, “Novel quinolizidinyl derivatives as antiarrhythmic agents: 2. Further investigation” (J Med Chem, 2010):
# What was measured:
# Heart [1] = assay: Cardioprotective effect in Langendorff perfused guinea pig spontaneously beating […] assessed as heart rat at 10 uM (RVb = 175 to 190 +/- 5 to 11 bpm); type: functional, Cavia porcellus
# [2] = Cardioprotective effect in Langendorff perfused guinea pig spontaneously beating […] assessed as intraventicular conduction time at 10 uM (RVb = 19 to 24 +/- 1 to 2 ms); type: functional; settings: Cavia porcellus
# In short: (§1)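 Whole guinea pig hearts were Langendorff-perfused and their ECG recorded at graded concentrations. Intervals read were PR (atrioventricular conduction time), QT (ventricular action potential duration) and QRS (intraventricular conduction time).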
# [3] = Cardioprotective effect in Langendorff perfused guinea pig spontaneously beating […] assessed as intraventicular conduction time at 0.01 uM (RVb = 19 to 24 +/- 1 to 2 ms); type: functional; settings: Cavia porcellus; in short: as §1
# [4] = Cardioprotective effect in Langendorff perfused guinea pig spontaneously beating […] assessed as duration of ventricular action potential at 1 uM (RVb = 140 to 161 +/- 2 to 8 ms); type: functional, Cavia porcellus, Cardiac ventricle; in short: as §1
# Heart [5] = assay: Cardioprotective effect in Langendorff perfused guinea pig spontaneously beating […] assessed as heart rat at 0.001 uM (RVb = 175 to 190 +/- 5 to 11 bpm); type: functional, Cavia porcellus
# [6] = Negative chronotropic activity against potassium-induced contraction in guinea pig left atrium assessed as decrease atrial rate at 50 uM relative to control; type: functional, Cavia porcellus, Cardiac atrium; set-up: scale not given: the % may be the effect or the level left
# [7] = Cardioprotective effect in Langendorff perfused guinea pig spontaneously beating […] assessed as atrioventicular conduction time at 0.1 uM (RVb = 50 to 55 +/- 1 to 4 ms); type: functional; settings: Cavia porcellus; in short: as §1
# [8] = Negative inotropic activity against potassium-induced contraction in guinea pig left atrium assessed as decrease in developed tension at 50 uM relative to control; type: functional, Cavia porcellus, Cardiac atrium; set-up: scale not given: the % may be the effect or the level left
# Aorta [9] = assay: Vasorelaxant activity in potassium depolarized guinea pig aortic strip assessed as inhibition of calcium-induced contraction at 50 uM; type: functional; settings: Cavia porcellus
# [10] = Cardioprotective effect in Langendorff perfused guinea pig spontaneously beating […] assessed as duration of ventricular action potential at 0.01 uM (RVb = 140 to 161 +/- 2 to 8 ms); type: functional, Cavia porcellus, Cardiac ventricle; in short: as §1
# [11] = Cardioprotective effect in Langendorff perfused guinea pig spontaneously beating […] assessed as intraventicular conduction time at 0.1 uM (RVb = 19 to 24 +/- 1 to 2 ms); type: functional; settings: Cavia porcellus; in short: as §1
# [12] = Negative chronotropic activity against potassium-induced contraction in guinea pig left atrium assessed as decrease atrial rate; type: functional, tissue-based; settings: Cavia porcellus, Cardiac atrium
# Heart [13] = assay: Cardioprotective effect in Langendorff perfused guinea pig spontaneously beating […] assessed as heart rat at 1 uM (RVb = 175 to 190 +/- 5 to 11 bpm); type: functional, Cavia porcellus
# [14] = Negative inotropic activity against potassium-induced contraction in guinea pig left atrium assessed as decrease in developed tension; type: functional, tissue-based; settings: Cavia porcellus, Cardiac atrium
# Heart [15] = assay: Cardioprotective effect in Langendorff perfused guinea pig spontaneously beating […] assessed as heart rat at 0.01 uM (RVb = 175 to 190 +/- 5 to 11 bpm); type: functional, Cavia porcellus
# [16] = Cardioprotective effect in Langendorff perfused guinea pig spontaneously beating […] assessed as duration of ventricular action potential at 0.001 uM (RVb = 140 to 161 +/- 2 to 8 ms); type: functional, Cavia porcellus, Cardiac ventricle; in short: as §1
# [17] = Ratio of compound to auinidine for antiarrhythmic activity in sinusoidal alternating current-induced guinea pig left atrium; type: functional, Cavia porcellus, Cardiac atrium
# In short: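 The antiarrhythmic EC50 was taken from the ac-arrhythmia threshold rise in 1 Hz-driven guinea pig left atria, using probit analysis.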
# [18] = Cardioprotective effect in Langendorff perfused guinea pig spontaneously beating […] assessed as intraventicular conduction time at 1 uM (RVb = 19 to 24 +/- 1 to 2 ms); type: functional; settings: Cavia porcellus; in short: as §1
# [19] = Cardioprotective effect in Langendorff perfused guinea pig spontaneously beating […] assessed as atrioventicular conduction time at 10 uM (RVb = 50 to 55 +/- 1 to 4 ms); type: functional; settings: Cavia porcellus; in short: as §1
# [20] = Cardioprotective effect in Langendorff perfused guinea pig spontaneously beating […] assessed as atrioventicular conduction time at 0.001 uM (RVb = 50 to 55 +/- 1 to 4 ms); type: functional; settings: Cavia porcellus; in short: as §1
# [21] = Cardioprotective effect in Langendorff perfused guinea pig spontaneously beating […] assessed as duration of ventricular action potential at 10 uM (RVb = 140 to 161 +/- 2 to 8 ms); type: functional, Cavia porcellus, Cardiac ventricle; in short: as §1
# [22] = Cardioprotective effect in Langendorff perfused guinea pig spontaneously beating […] assessed as duration of ventricular action potential at 0.1 uM (RVb = 140 to 161 +/- 2 to 8 ms); type: functional, Cavia porcellus, Cardiac ventricle; in short: as §1
# [23] = Cardioprotective effect in Langendorff perfused guinea pig spontaneously beating […] assessed as atrioventicular conduction time at 1 uM (RVb = 50 to 55 +/- 1 to 4 ms); type: functional; settings: Cavia porcellus; in short: as §1
# [24] = Antiarrhythmic activity in sinusoidal alternating current-induced guinea pig left atrium assessed as increase in current strength at which extra beats occur at 100 uM measured every 30 mins; type: functional, Cavia porcellus, Cardiac atrium
# In short: (§2)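 Isolated guinea pig left atria, electrically driven at 1 Hz, were exposed to sinusoidal alternating current to induce arrhythmia. The read-out was the rise in the ac-arrhythmia threshold over concentrations up to 100 μM.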
# Heart [25] = assay: Cardioprotective effect in Langendorff perfused guinea pig spontaneously beating […] assessed as heart rat at 0.1 uM (RVb = 175 to 190 +/- 5 to 11 bpm); type: functional, Cavia porcellus
# [26] = Cardioprotective effect in Langendorff perfused guinea pig spontaneously beating […] assessed as intraventicular conduction time at 0.001 uM (RVb = 19 to 24 +/- 1 to 2 ms); type: functional; settings: Cavia porcellus; in short: as §1
# [27] = Antiarrhythmic activity in sinusoidal alternating current-induced guinea pig left atrium assessed as increase in current strength at which extra beats occur measured every 30 mins; type: functional, tissue-based; settings: Cavia porcellus, Cardiac atrium, 0.5 h; in short: as §2
# [28] = Cardioprotective effect in Langendorff perfused guinea pig spontaneously beating […] assessed as atrioventicular conduction time at 0.01 uM (RVb = 50 to 55 +/- 1 to 4 ms); type: functional; settings: Cavia porcellus; in short: as §1
# [29] = Antiarrhythmic activity in sinusoidal alternating current-induced guinea pig left atrium assessed as increase in current strength at which extra beats occur at 10 uM measured every 30 mins; type: functional, Cavia porcellus, Cardiac atrium; in short: as §2
# [30] = Negative inotropic activity against potassium-induced contraction in guinea pig left atrium assessed as decrease in developed tension at 0.5 uM relative to control; type: functional, Cavia porcellus, Cardiac atrium; set-up: scale not given: the % may be the effect or the level left
# Aorta [31] = assay: Vasorelaxant activity in potassium depolarized guinea pig aortic strip assessed as inhibition of calcium-induced contraction at 100 uM; type: functional; settings: Cavia porcellus
# [32] = […] chronotropic activity against potassium-induced contraction in guinea pig left atrium assessed as decrease atrial rate at 100 uM relative to control; type: functional, Cavia porcellus, Cardiac atrium; set-up: scale not given: the % may be the effect or the level left
# [33] = Negative inotropic activity against potassium-induced contraction in guinea pig left atrium assessed as decrease in developed tension at 1 uM relative to control; type: functional, Cavia porcellus, Cardiac atrium; set-up: scale not given: the % may be the effect or the level left
# [34] = Negative chronotropic activity against potassium-induced contraction in guinea pig left atrium assessed as decrease atrial rate at 10 uM relative to control; type: functional, Cavia porcellus, Cardiac atrium; set-up: scale not given: the % may be the effect or the level left
# [35] = Antiarrhythmic activity in sinusoidal alternating current-induced guinea pig left atrium assessed as increase in current strength at which extra beats occur at 1 uM measured every 30 mins; type: functional, Cavia porcellus, Cardiac atrium; in short: as §2
# [36] = Negative inotropic activity against potassium-induced contraction in guinea pig left atrium assessed as decrease in developed tension at 5 uM relative to control; type: functional, Cavia porcellus, Cardiac atrium; set-up: scale not given: the % may be the effect or the level left
# [37] = Negative chronotropic activity against potassium-induced contraction in guinea pig left atrium assessed as decrease atrial rate at 100 uM relative to control; type: functional, Cavia porcellus, Cardiac atrium; set-up: scale not given: the % may be the effect or the level left
# [38] = Antiarrhythmic activity in sinusoidal alternating current-induced guinea pig left atrium assessed as increase in current strength at which extra beats occur at 0.5 uM measured every 30 mins; type: functional, Cavia porcellus, Cardiac atrium; in short: as §2
# [39] = Negative inotropic activity against potassium-induced contraction in guinea pig left atrium assessed as decrease in developed tension at 10 uM relative to control; type: functional, Cavia porcellus, Cardiac atrium; set-up: scale not given: the % may be the effect or the level left
# [40] = Antiarrhythmic activity in sinusoidal alternating current-induced guinea pig left atrium assessed as increase in current strength at which extra beats occur at 5 uM measured every 30 mins; type: functional, Cavia porcellus, Cardiac atrium; in short: as §2
smiles,measurement,setting,value
Cc1cccc(C)c1NCC[C@@H]1CCCN2CCCC[C@H]12,Activity,Heart [1],136 bpm
same,intraventricular conduction time,[2],21 ms
same,intraventricular conduction time,[3],19 ms
same,Activity,[4],170 ms
same,Activity,Heart [5],182 bpm
same,Activity,[6],72%
same,AV conduction time,[7],57 ms
same,Activity,[8],89%
same,inhibition at 50 µM,Aorta [9],28%
same,Activity,[10],157 ms
same,intraventricular conduction time,[11],20 ms
same,EC50,[12],6890 nM
same,Activity,Heart [13],142 bpm
same,EC50,[14],340 nM
same,Activity,Heart [15],171 bpm
same,Activity,[16],154 ms
same,Ratio,[17],3
same,intraventricular conduction time,[18],20 ms
same,AV conduction time,[19],59 ms
same,AV conduction time,[20],53 ms
same,Activity,[21],175 ms
same,Activity,[22],160 ms
same,AV conduction time,[23],58 ms
same,Activity,[24],208%
same,Activity,Heart [25],163 bpm
same,intraventricular conduction time,[26],19 ms
same,EC50,[27],460 nM
same,AV conduction time,[28],56 ms
COc1cc(C(=O)NC[C@@H]2CCCN3CCCC[C@H]23)cc(OC)c1OC,Activity,[29],56%
same,EC50,[14],17 nM
same,Activity,[30],79%
same,inhibition at 100 µM,Aorta [31],7%
same,Activity,[32],11%
same,EC50,[27],2620 nM
Cc1cccc(C)c1NC[C@@H]1CCCN2CCCC[C@H]12,Activity,[29],28%
same,inhibition at 50 µM,Aorta [9],27%
same,EC50,[14],23 nM
same,Activity,[33],75%
same,Activity,[34],40%
COc1ccc2c(c1)nc(Cc1ccccc1)c(=O)n2C[C@H]1CCCN2CCCC[C@@H]12,Activity,[35],14%
same,Activity,[36],86%
same,inhibition at 50 µM,Aorta [9],18%
same,EC50,[12],2750 nM
same,EC50,[14],110 nM
same,Activity,[34],62%
O=C(Cn1nc2ccccc2n1)NC[C@@H]1CCCN2CCCC[C@H]12,Activity,[8],98%
same,EC50,[14],35 nM
same,inhibition at 100 µM,Aorta [31],4%
same,Activity,[37],34%
same,Activity,[38],26%
O=C(Cn1nc2ccc(Cl)cc2n1)NC[C@@H]1CCCN2CCCC[C@H]12,Activity,[39],92%
same,Activity,[40],28%
same,EC50,[14],74 nM
same,inhibition at 100 µM,Aorta [31],26%
same,Activity,[37],27%
